# Values joined by “and” are separate entries in the source; they are usually repeats but may differ in a detail not shown here. Equal values may be shown once.
# Key:
# [1] = (§1) Half life was measured at pH 7; format: ADME
# Procedure, shortened: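 Stability in pH 7 buffer, followed by HPLC; reported as half-life. The method is taken from an earlier paper.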
# HEp-2 = assay: Inhibition of colony formation of H.Ep-2 cells; format: functional, cell-based; conditions: Homo sapiens, read-out: I50
# Procedure, shortened: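 H.Ep.-2 cells exposed to drug over a 12-day period. Colony formation was scored against untreated controls, and I50 was taken as the concentration giving 50% inhibition.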
# L1210 [2] = assay: Inhibition of proliferation of L1210 cells; format: functional, cell-based; conditions: Mus musculus, read-out: I50
# Procedure, shortened: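 L1210 cells in suspension culture with drug for 48 h. I50 was the concentration giving 50% inhibition of proliferation relative to controls.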
# Mus musculus = assay: Percent increase in life span of p388 leukemia induced mice was determined at a dose of 200 mg/kg upon ip administration on days 1-5; format: functional; conditions: route intraperitoneal
# Procedure, shortened: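 Mice implanted with 10⁶ P388 leukemia cells were dosed intraperitoneally once daily on days 1-5 after implant. Activity is expressed as % increase in life span, and 30-day survivors were recorded.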
# [3] = as §1; format: ADME; remark: listed apart in the source
# Procedure, shortened: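 Stability in pH 7 buffer, with decomposition followed by HPLC and the half-life taken from it.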
# L1210 [4] = assay: Size distribution of cells at 25 uM conc.; format: functional, Mus musculus
# Procedure, shortened: (§2)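 L1210 suspension cultures with agent for 30 min or 18 h, then a 4-h labelling period. Size distribution was measured on a Model ZH Coulter Counter. The value is the instrument setting at the peak of cell size; higher settings mean larger cells.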
# L1210 [5] = assay: percent synthesis of protein in L1210 cells when incubated with the compound for 18 h uusing [3H]L-Leu as radioligand at 50 uM conc.; format: functional, Mus musculus
# Procedure, shortened: (§3)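 Protein synthesis in L1210 suspension cultures preincubated with agent for 30 min or 18 h. [4,5-3H]-L-leucine was then added, and incorporation into protein was sampled hourly over 4 h. Values are 4-h incorporation as % of untreated control.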
# L1210 [6] = assay: percent synthesis of RNA in L1210 cells when incubated with compound for 18 hr using […] as radioligand at 50 uM conc.; format: functional, Mus musculus
# Procedure, shortened: (§4)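 RNA synthesis in L1210 suspension cultures preincubated with agent for 30 min or 18 h. [5-3H]Urd was then added, and incorporation into RNA was sampled hourly over 4 h. Values are 4-h incorporation as % of untreated control.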
# L1210 [7] = assay: percent synthesis of DNA in L1210 cells when incubated with the compound for 30 min using […] as radioligand at 100 uM conc.; format: functional, Mus musculus
# Procedure, shortened: (§5)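 DNA synthesis in L1210 suspension cultures preincubated with agent for 30 min or 18 h. [3H]dThd was then added to the medium, and incorporation into DNA was sampled at 1-h intervals over 4 h. Values are for the 4-h labelling period, as % of untreated control.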
# L1210 [8] = assay: Number of cells present measured with the Coulter counter at 100 uM conc.; format: functional, Mus musculus
# Procedure, shortened: (§6)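 L1210 suspension cultures with agent for 30 min or 18 h, then a further 4 h with radiolabelled precursor. Cells were counted by Coulter counter and expressed as R, the count relative to the initial cell number (R = 1.0). R < 1.0 means a fall below the starting number; R > 1.0 means proliferation.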
# L1210 [9] = assay: Size distribution of cells at 50 uM conc.; format: functional, Mus musculus; procedure, shortened: as §2
# L1210 [10] = assay: percent synthesis of RNA in L1210 cells when incubated with compound for 30 min using […] as radioligand at 100 uM conc.; format: functional, Mus musculus; procedure, shortened: as §4
# L1210 [11] = assay: percent synthesis of RNA in L1210 cells when incubated with compound for 18 hr using […] as radioligand at 25 uM conc.; format: functional, Mus musculus; procedure, shortened: as §4
# L1210 [12] = assay: Number of cells present measured with the Coulter counter at 25 uM conc.; format: functional, Mus musculus; procedure, shortened: as §6
# L1210 [13] = assay: percent synthesis of DNA in L1210 cells when incubated with the compound for 30 min using […] as radioligand at 50 uM conc.; format: functional, Mus musculus; procedure, shortened: as §5
# L1210 [14] = assay: Number of cells present measured with the Coulter counter at 50 uM conc.; format: functional, Mus musculus; procedure, shortened: as §6
# L1210 [15] = assay: Size distribution of cells at 100 uM conc.; format: functional, Mus musculus; procedure, shortened: as §2
# L1210 [16] = assay: percent synthesis of RNA in L1210 cells when incubated with compound for 30 min using [3H]dThd as radioligand at 50 uM conc.; format: functional, Mus musculus; conditions: in the assay text read “[5-3H]Urd” for “[3H]dThd”; procedure, shortened: as §4
# L1210 [17] = assay: percent synthesis of DNA in L1210 cells when incubated with the compound for 18 h using […] as radioligand at 25 uM conc.; format: functional, Mus musculus; procedure, shortened: as §5
# L1210 [18] = assay: percent synthesis of protein in L1210 cells when incubated with the compound for 30 min using [3H]L-Leu as radioligand at 50 uM conc.; format: functional, Mus musculus; procedure, shortened: as §3
# L1210 [19] = assay: percent synthesis of DNA in L1210 cells when incubated with the compound for 18 h using […] as radioligand at 50 uM conc.; format: functional, Mus musculus; procedure, shortened: as §5
compound,measurement,setting,value
CCN(N=O)C(=O)NCC1OC(n2cc(C)c(=O)[nH]c2=O)CC1O (stereo unspecified),half-life,[1],1140 min
same,IC50,HEp-2,> 87 µM
same,IC50,L1210 [2],> 87 µM
same,ILS at 200 mg/kg,Mus musculus,0%
Cc1cn(C2CC(O)C(C(=O)Nc3ccc(NC(=O)N(C)N=O)cc3)O2)c(=O)[nH]c1=O (stereo unspecified),half-life,[1],24 min
same,IC50,HEp-2,46 µM
same,IC50,L1210 [2],> 90 µM
same,ILS at 200 mg/kg,Mus musculus,79%
O=NN(CCCl)C(=O)N[C@H]1C(O)O[C@H](CO)[C@@H](O)[C@@H]1O (stereo partly specified) [CHLOROZOTOCIN],T1/2,[3],52.5 min
O=NN(CCCl)C(=O)NC1CCCCC1 [LOMUSTINE],Cell size,L1210 [4],67.5 and 90
same,Control,L1210 [5],584%
same,Control,L1210 [6],393%
same,Control,L1210 [7],46% and 131%
same,Cell no,L1210 [8],1 and 0.42
same,Cell size,L1210 [9],62.5 and 90
same,Control,L1210 [10],101% and 246%
same,Control,L1210 [11],106% and 282%
same,Cell no,L1210 [12],1.02 and 0.48
same,Control,L1210 [13],75%
same,Cell no,L1210 [14],1 and 0.53
same,Cell size,L1210 [15],65 and 85
same,Control,L1210 [16],121%
same,Control,L1210 [17],88% and 139%
same,Control,L1210 [18],79%
same,Control,L1210 [19],143%
CN(N=O)C(N)=O [N-METHYL-N-NITROSUREA],T1/2,[3],52.5 min

# — ChEMBL document CHEMBL1123956, “Nitrosoureido nucleosides as potential inhibitors of nucleotide biosynthesis” (J Med Chem, 1988)
